Assay [1] addresses murine Sn (Mus musculus, UniProt Q62230). The following applies: inhibition of mSn-Fc chimera binding to natural-ligand beads; triplicate, ± SD. In short, it runs like this:
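Magnetic beads coated with Neu5Acα2-3Galβ1-4GlcNAc were bound by murine sialoadhesin-Fc chimera in the presence of serial dilutions of competitor (9-N-acyl sialoside analogs). Displacement of bead-bound chimera was read by flow cytometry, and IC50 was taken as the concentration needed to displace the bound chimera. Titrations were run in triplicate, with SD from three independent measurements.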

The test system of assay [2] is Sn expressing cells. The following applies: liposomes decorated with the ligand; cited from earlier work.
The subject of assay [3] is Sn. Particulars: liposomes decorated with the ligand; cited from earlier work.
The test system of assay [4] is CD22 (Siglec-2) on B cells. Particulars: ligand targeting chemotherapeutic loaded liposomes; cited from earlier work.
Assay [5] has as its system Sn. The following applies: natural ligand in a comparable assay; cited from earlier work.

Where “and” joins values, the source holds several entries; their conditions need not be identical. Equal values may be shown once.

murine Sn, sequence (Q62230 20-136 limits assumed): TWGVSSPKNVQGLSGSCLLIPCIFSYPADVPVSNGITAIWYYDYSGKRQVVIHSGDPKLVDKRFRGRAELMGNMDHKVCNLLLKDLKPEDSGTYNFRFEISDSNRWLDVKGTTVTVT

Consider `CC(=O)NC1C(O)OC(CO)C(OC2OC(CO)C(O)C(OC3(C(=O)O)CC(O)C(NC(C)=O)C(C(O)C(O)CNC(=O)c4ccc(-c5ccccc5)cc4)O3)C2O)C1O` (stereo not drawn) [Compound 1, 9-N-biphenylcarbamoyl-Neu5Acα2-3Galβ1-4GlcNAc], for which the IC50 in assay [1] was 4.8 µM and 4.82 µM. In addition, in assay [2], the “targeting of Sn expressing cells in vitro” value was “capable of targeting Sn expressing cells in vitro”. Besides, the “selectivity for in vivo targeting” value in assay [3] is “not sufficiently selective”.
For the compound `CC(=O)NC1C(O)OC(CO)C(OC2OC(CO)C(O)C(OC3(C(=O)O)CC(O)C(NC(C)=O)C(C(O)C(O)CNC(=O)c4cc5c(s4)-c4ccccc4OC5)O3)C2O)C1O` (stereo not drawn) [Compound 2, 9-N-(4H-thieno[3,2-c]chromene-2-carbamoyl)-Neu5Acα 2-3Galβ1-4GlcNAc], in assay [1], the IC50 was 0.38 ± 0.04 µM.
Take “9-N-biphenylcarbamoyl-Neu5Acα2-6Galβ1-4GlcNAc [6′-^BPCNeu5Ac]”: the “survival in murine model of human B cell lymphoma” value in assay [4] was “prolong life”.
Regarding Neu5Acα2-3Galβ1-4GlcNAc, the IC50 in assay [5] was 1300 µM.

The values are drawn from publication PMC3462166 (Journal of the American Chemical Society, 2012).
